From PubChem
In the library only some 2.3% were active in any assay of this set; here they are far more common.
OXTR agonist – agonists of human oxytocin receptor. hit rate 0.32% among 320,000. activation, % at 3 µM. AID 2435. CHO-OTR cells, Fluo-8 calcium fluorescence; normalized: DMSO 0%, oxytocin 100%;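 active = activation above the mean of all tested compounds plus 3 SD, cutoff set per screening run, cut at about 20% in these data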;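 also: peak over basal fluorescence ratio from a 100 s FLIPR kinetic read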
OXTR potentiator – human OXTR potentiation. P30559. CHO-OTR cells, Fluo-8 calcium fluorescence, potentiator mode; 0% = oxytocin EC15, 100% = EC100. activation, % at 3 µM. hit rate 0.061% among 320,000;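 active = activation above that plate's cutoff, the mean activation of tested compounds plus 3 SD, cut at about 6.6% in these data, passing the limit was not always enough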;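 also: 100% uses oxytocin at 75 nM as the full agonist control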
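Material: human OTR in CHO cells. Compound: 3.0 µM, one dose. Timing: compound 6 min at room temperature before oxytocin, 100 s read. Evaluation: % activation of max/min ratio relative to oxytocin controls. Replication: single well per compound, singlicate. Signal: Fluo-8 calcium dye fluorescence.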
TAAR1 antag – human TAAR1 antagonism; Q96RJ0; CHO RD-HGA16 TAAR1, Fluo-8 calcium fluorescence, antagonist; inhibition, % at 3 µM; hit rate 1.5% among 360,000; AID 624466;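 active = inhibition above a per-plate cutoff, the mean inhibition of test compounds on that plate plus 3 SD, cut at about 49% in these data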;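 also: 0% = DMSO plus EC80 beta-PEA response and 100% = DMSO alone without agonist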
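Material: CHO RD-HGA16 cells bearing hTAAR1; compound dosing: one-point dosing, 3 µM nominal final; schedule: dye loading 75 min at 37 °C, then 30 min room temperature; measured by: calcium fluorescence with Fluo-8; control set: vehicle and agonist controls; replication: n of 1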
TAAR1 agonist – human TAAR1 agonism; CHO RD-HGA16 TAAR1, Fluo-8 calcium fluorescence; vehicle wells 0%, saturating PEA agonist 100%; activation, % at 3 µM; hit rate 0.99% among 360,000;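 active = activation above the mean activation of all test compounds in the run plus 3 SD, cut at about 38% in these data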
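System: CHO RD-HGA16 cells carrying human TAAR1 plus Gα16; Incubation: 17-24 h seeding, 75 min 37 °C dye, 30 min RT; Measured by: Fluo-8 fluorescence, 5 s baseline then 140 s kinetic read; Control set: DMSO and PEA EC100; Replication: single well for each compound.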
V1R ag counter – V1a receptor agonism, counter-screen for OXTR agonists. CHO-V1R cells, Fluo-8 calcium fluorescence, agonist mode; 0% DMSO, 100% 3 nM vasopressin. activation, % at 3 µM. hit rate 0.25% among 320,000. AID 2797;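 active = activation above the mean activation of all tested compounds plus 3 SD, per screening run, cut at about 20% in these data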;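 also: signal is peak over basal fluorescence ratio across a 100 second FLIPR read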
Target sequence (P37288 whole entry, looked up): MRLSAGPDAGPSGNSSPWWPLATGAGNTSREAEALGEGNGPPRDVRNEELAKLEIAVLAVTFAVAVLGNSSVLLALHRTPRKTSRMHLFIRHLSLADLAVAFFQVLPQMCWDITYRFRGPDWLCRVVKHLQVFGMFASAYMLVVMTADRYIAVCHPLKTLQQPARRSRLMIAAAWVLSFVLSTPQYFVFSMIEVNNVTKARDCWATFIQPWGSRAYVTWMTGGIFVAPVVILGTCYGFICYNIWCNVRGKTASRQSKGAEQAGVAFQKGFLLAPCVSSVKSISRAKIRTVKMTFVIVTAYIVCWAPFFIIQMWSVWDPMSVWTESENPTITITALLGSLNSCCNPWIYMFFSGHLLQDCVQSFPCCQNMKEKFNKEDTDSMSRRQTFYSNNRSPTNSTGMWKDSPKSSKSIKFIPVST
V1R ag confirm – human V1a receptor agonism, confirmation; shares compounds with V1R ag counter; AID 434964; activation, % at 3 µM; hit rate 20% among 180; CHO-V1R cells, Fluo-8 calcium fluorescence, agonist;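 active = average activation exceeds primary screen hit cutoff, cut at about 21% in these data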;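 also: peak over basal fluorescence ratio during a 100 s FLIPR read; 0% = DMSO only wells and 100% = 3 nM vasopressin wells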
OXTR ag counter – OXTR agonism, counter-screen for V1R agonists | shares compounds with V1R ag counter | hit rate 10% among 180 | CHO-OTR cells, Fluo-8 calcium fluorescence, agonist | activation, % at 3 µM | AID 434969;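 active = mean activation over three repeats above the cutoff from the earlier oxytocin receptor agonist screen, cut at about 20% in these data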;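 also: peak over minimum fluorescence ratio within a 100 second FLIPR read; 0% = DMSO only wells and 100% = oxytocin high control wells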
Numbers without * were called inactive; · = no result shown.

SMILES	OXTR agonist	OXTR potentiator	TAAR1 antag	TAAR1 agonist	V1R ag counter	V1R ag confirm	OXTR ag counter
CC1(C(=O)NS(=O)(=O)c2ccccc2Cl)CCN1C(=O)c1ccccc1 (stereo not drawn)	·	·	6	0	·	·	·
COc1ccc(C(=O)Nc2cc(-c3ccc(C)cc3)no2)cc1	·	·	22	18	·	·	·
COc1ccc(CNC(=O)CCNC(=O)C2CCN(S(=O)(=O)c3ccc(OC)cc3)CC2)cc1	·	·	-11	2	·	·	·
COc1ccc(-c2ccc(C3C(C#N)=C(N)Oc4n[nH]c(C)c43)o2)cc1 (stereo not drawn)	5	-10	39	28	24*	6	6
OC(COc1ccc(F)cc1Cl)CN1CCC(Cc2ccccc2)CC1 (stereo not drawn)	11	-15	12	34	22*	2	3
ONC(=Nc1ccccc1Cl)c1ccccc1Cl	3	-10	-22	1	20*	1	2
Cc1ccc(C)c(NC(=S)N2CCC(C(=O)c3ccc(F)cc3)CC2)c1	·	·	-4	0	·	·	·
CC(C)=CCN1C(=O)[C@]2(OCCC=C[C@H]2C)c2c(Br)cccc21	·	·	-19	-2	·	·	·
Cc1ccc(CNC(=O)c2cccc3c2C(=O)c2ccc(N4CCCCC4)cc2S3(=O)=O)cc1	14	-5	71*	47*	22*	19	10
CCSC1=N/C(=C\C=C2/Oc3ccccc3N2CC)C(=O)S1	11	-7	0	6	23*	21*	13
C=CCn1c(C)nnc1SCC(=O)Nc1oc(C)c2c(C)n[nH]c(=O)c12	1	-7	-8	6	2	·	·
CC(C)C(=O)NCCCc1ccccc1	0	-6	10	7	0	·	·
NC(=O)c1ccc(NC(=O)COC(=O)CCC(=O)c2ccc(Cl)cc2)cc1	0	0	10	2	0	·	·
C[C@H](c1ccccc1)N1C[C@@H](COCc2ccccc2)Oc2cccc(F)c2S1(=O)=O	·	·	10	2	·	·	·
O=C(NNC(=S)NC(=O)c1ccco1)c1ccc(F)cc1	19	-12	-17	9	29*	11	6
O=C(N/N=C/c1coc2ccccc2c1=O)c1ccc(Cl)cc1	0	4	-2	0	1	·	·
CCN1CCN(c2c(S(=O)(=O)c3ccc(Cl)cc3)cnc3ccccc23)CC1	·	·	29	7	·	·	·
COC(=O)[C@H](Cc1c[nH]c2ccccc12)NC(=O)Cc1c[nH]c2ccccc12	12	-20	34	12	21*	3	1
CN(C)C(CNC(=O)CCc1nc2sc3c(c2c(=O)[nH]1)CCCC3)c1ccccc1 (stereo not drawn)	1	-5	-4	4	0	·	·
Cc1ccc2[nH]c(C(=O)N/N=C/c3ccccc3O)c(C)c2c1	5	-16	1	7	22*	1	0
CCOc1cccc(C2C(C(=O)c3ccc(C)o3)=C(O)C(=O)N2c2nccs2)c1 (stereo not drawn)	2	-14	4	2	39*	4	4
CCCCNC(=O)C[C@@H]1C[C@@]2(C(=O)OC)CCCCC=C2N(Cc2ccc3c(c2)OCO3)C1=O	·	·	46	13	·	·	·
CCc1ccc(N=Nc2ccc(O)c3[nH]cnc23)cc1	14	-8	46	12	23*	26*	16
CCn1c(=O)c(C(=O)NNC(=O)c2cccc(Cl)c2)c(O)c2ccccc21	14	-11	71*	38*	26*	17	11
COc1ccc(NC(=O)Nc2cccc3c2O[C@H](CN(C)C(=O)Nc2ccc(C(F)(F)F)cc2)[C@@H](C)CN([C@H](C)CO)C3=O)cc1	0	4	·	·	0	·	·
SMILES	OXTR agonist	OXTR potentiator	TAAR1 antag	TAAR1 agonist	V1R ag counter	V1R ag confirm	OXTR ag counter
CC(Cc1ccccc1)NC(=O)C1CCCNC1=O (stereo not drawn)	1	3	-1	11	0	·	·
C#CCOCCOCCOCCNc1nc(N2CCN(C(=O)CCCCCCCCCCNC(=O)Cn3cc(CCCCCN)nn3)CC2)nc(N2CCN(C(=O)CCCCCCCCCCNC(=O)Cn3cc(C[C@@H](C)O)nn3)CC2)n1	10	-13	·	·	27*	8	4
COc1ccc(/C=C\C(=O)O[C@@H]2C(O)C(O[C@@H]3OC(C)[C@H](O[C@@H]4OCC(O[C@H]5O[C@H](CO)[C@@H](O)C(O)C5O)C(O)C4O)C(O)C3O)[C@H](OC(=O)[C@]34CCC(C)(C)C[C@@H]3C3=CCC5[C@@]6(C)CC(O)C(O[C@@H]7OC(CO)C(O)[C@H](O)[C@H]7O)[C@@](C)(C(=O)O)C6CC[C@@]5(C)[C@]3(CO)CC4)O[C@H]2C)cc1 (stereo partly drawn)	6	-7	·	·	73*	79*	44*
CCC(C)(C)c1ccc(OCCCC[n+]2cccc(C)c2C)c(C(C)(C)CC)c1	17	-14	-16	21	31*	7	3
CCn1c(=O)c(C(=O)NNC(=O)c2ccccc2Br)c(O)c2ccccc21	11	-12	8	46*	47*	1	1
COc1ccc(CCn2c(C)cc(C(=O)COC(=O)c3cnc(C)cn3)c2C)cc1	0	-4	6	7	-1	·	·
Cc1cc(NC(=O)CN2C(=O)NC(C)(c3ccccc3Cl)C2=O)no1 (stereo not drawn)	2	4	7	1	1	·	·
Oc1ccc(Br)cc1C=Nc1ccc2c3c(cccc13)CC2	12	-8	2	5	24*	0	-1
CC1CC(C)CN(S(=O)(=O)CC23CCC(CC2=O)C3(C)C)C1 (stereo not drawn)	-1	-12	-2	2	-1	·	·
O=C(NCc1cccc(F)c1)c1cccc2c1C(=O)c1ccc(N3CCOCC3)cc1S2(=O)=O	4	-2	49	15	3	·	·
Nc1c(C(=O)Nc2nccs2)sc2nc(-c3cccs3)cc(C(F)(F)F)c12	19	-18	31	30	34*	24*	34*
COc1ccc(N=Nc2ccc(O)c3ncccc23)cc1	1	-15	46	10	0	·	·
c1ccc(Nc2ccccc2Nc2ccccn2)nc1	10	-5	-11	5	49*	0	-1
C#CCOCCOCCOCCNc1nc(N2CCN(C(=O)CCCCCCCCCCNC(=O)[C@@H](CCC(=O)O)n3cc(CCCCCN)nn3)CC2)nc(N2CCN(C(=O)CCCCCCCCCCNC(=O)[C@H](CCCCN)n3cc(C[C@@H](C)CC)nn3)CC2)n1	7	-16	·	·	45*	44*	9
COc1ccc(C2CCc3cc(OC)c(OC)cc3C2NC=O)cc1OC (stereo not drawn)	·	·	-20	2	·	·	·
COc1ccc(OC)c(C2=NS(=O)(=O)N(C)C(C(=O)NCc3cccs3)=C2)c1	16	-9	26	43*	22*	11	25*
OC(c1ccccc1)(c1ccccc1)C1CCN(CCCOc2ccncc2)CC1	·	·	21	33	·	·	·
COCC1CCN(C(=O)c2ccc3oc(C(C)C)nc3c2)C1 (stereo not drawn)	·	·	-6	0	·	·	·
